# Screens from PubChem.
# ALR inh: inhibitors of human ALR sulfhydryl oxidase, primary screen, biochemical, H2O2 detection, HRP-luminol luminescence, single point; inhibition, % (concentration not given with the values); 290,000 compounds, 3.8% hits; purified ALR, DTT oxidation; FAD-linked sulfhydryl oxidase ALR (Homo sapiens), P55789;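 active means mean replicate inhibition above about 79%, with every replicate also reaching it, limit read from the data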
# Target sequence (P55789 whole entry, looked up): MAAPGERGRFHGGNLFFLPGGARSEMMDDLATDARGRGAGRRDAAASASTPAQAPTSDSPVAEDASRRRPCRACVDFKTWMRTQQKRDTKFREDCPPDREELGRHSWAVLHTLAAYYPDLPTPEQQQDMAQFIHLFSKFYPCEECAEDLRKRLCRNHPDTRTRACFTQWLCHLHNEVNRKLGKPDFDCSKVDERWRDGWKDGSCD
# N-glyco inh: increase of ERlucT glycosylation luciferase signal, primary screen, N-linked glycosylation inhibitor project, D54 ERlucT cells, luminescence, set 2 | D54 ERlucT glycosylation luciferase reporter, 24 h; percent of 100 nM tunicamycin response | reporter increase, % at 12.5 µM | 360,000 compounds, 0.23% hits | AID 588692, 2011;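 active means mean luciferase reporter signal, scaled so untreated is 0 and the glycosylation-blocking control 100, at or above a set limit in every replicate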;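 further: luciferase carries N-glycosylation sites so blocking glycosylation raises the light; 0% = median of neutral control wells and 100% = median of 100 nM tunicamycin wells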
# T cell HTS: modulators of CD8 T cell-vesicle binding, primary screen, mouse 2C CD8+ T cells, flow cytometry | 2C CD8+ T cell-vesicle binding; active compounds read low | response (vesicle binding), % at 7 µM | 330,000 compounds, 0.068% hits;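 active means response, share of CD8 T cells binding vesicles, and their 90th percentile fluorescence all below set limits, cut at about 80% in these data, passing the limit was not always enough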;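 further: values below 100% mean blocked vesicle binding to the CD8+ T cells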
#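 Assay system: 2C TCR transgenic mouse naive CD8+ T cells, MACS-purified | Read-out: CD8+ gate FL2 mean fluorescence as % of same-row positive control | Signal: High-throughput flow cytometry with anti-B7-1 and anti-CD8 staining | Timing: Binding step 1.5 h, 37 °C, antibody labelling 20 min, ice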
# Starred values were filed as active, the others as inactive; i = inactive; u = inconclusive; x = not tested or not shown. Shown is part of a subset that was picked to be rich in hits.
SMILES,ALR inh,N-glyco inh,T cell HTS
COC(=O)c1ccc(S(=O)(=O)N2CCc3ccccc32)cc1,-22.2,u,282.3
Cc1cc(NCCCN(C)C)n2c(nc3ccccc32)c1C#N,-103.4,34.1*,185.0
Cc1cccc(C(=Cc2ccc([N+](=O)[O-])cc2)C(=O)O)c1,x,0.3,x
COc1cc(OC)c(OC)cc1/C=N/NC(=O)c1ccc(CSc2nc(C)cc(C)n2)cc1,-1.8,-2.0,291.1
Cc1ccc(C)c(N(C(=O)c2csnn2)C(C(=O)NC2CCCC2)c2cccnc2)c1 (stereo not given),-1.3,0.7,270.0
C[N+]1(CCCCSc2ccc(O)cc2)CCCCC1,99.1*,2.1,155.6
CN(C)c1ccc(N=Nc2ccc(S(=O)(=O)O)cc2)c2ccccc12,98.8*,-1.4,335.4
CC(=O)Nc1cc(-c2cccc(N)c2)cn2c(-c3ccc(C(C)=O)cc3)cnc12,x,-5.2,x
O=C(CN1CCN(S(=O)(=O)c2ccc(Cl)cc2)CC1)Nc1ccc(N2CCOCC2)cc1,-2.8,-1.1,733.1
Nc1ccc(-c2nc3ccc([N+](=O)[O-])cc3[nH]2)cc1,96.7*,4.4,389.7
CC(C)Oc1ccccc1/C=N/n1nnnc1N,-1.9,1.2,500.8
CC(C)Oc1ccc(F)cc1-c1cc(C(=O)Nc2ccccc2)[nH]n1,x,-0.9,x
Cc1cc(C)n(-c2cccc(F)n2)n1,8.3,3.1,360.3
CN(C)Cc1csc(NC(=O)Nc2ccccc2C(C)(C)C)n1,x,-2.2,x
CCN(CC)c1ccc(/C=N/NC(=O)CNC(=O)c2ccccn2)cc1,95.3*,-0.5,417.9
O=C(C[n+]1cc(-c2ccc(Cl)cc2)n2c1CCC2)Nc1nc(-c2ccccc2)cs1,93.7*,1.1,222.4
COc1ccc(-c2csc(C(C#N)=C(O)CSc3nccn3C)n2)cc1OC,x,-0.4,x
Cc1ccc(Sc2cnn(-c3ccccc3)c(=O)c2Cl)cc1,62.4,-4.5,378.7
O=C(CNS(=O)(=O)c1ccccc1)NCC(=O)OCc1ccc(C(=O)c2ccccc2)cc1,-53.2,-0.6,335.6
Cc1nnc2sc(SCc3ccc(Br)cc3)nn2c1=O,48.9,1.7,273.0
CC[N+](CC)(CC)CC(=O)Nc1ccc(SC(F)F)cc1,-10.8,0.7,220.5
CC(C(=O)NCc1ccc(F)cc1)n1ccc2cc(S(=O)(=O)N3CCCC3)ccc21 (stereo not given),2.3,-0.9,553.1
OCC1(Cc2ccc(Cl)cc2)CCN(CC2CC=CCC2)CC1 (stereo not given),-7.0,-2.5,303.3
CC12CCC(C(=O)N(NC(=O)c3ccccc3Cl)C1=O)C2(C)C (stereo not given),-15.1,-0.7,490.3
O=C(c1ccccn1)N1CCN(S(=O)(=O)c2ccccc2)CC1,x,0.9,179.7
SMILES,ALR inh,N-glyco inh,T cell HTS
CC(C)(C)c1ccc(Oc2ccc(NC(=O)c3ccccc3C(=O)O)cn2)cc1,92.6*,2.3,225.3
CCc1c(O)nc(SCC(=O)Nc2ccc(C)cc2)n(C2CCCCC2)c1=O,98.5*,3.3,184.2
COc1ccc(C(=O)CSc2nnc(Cn3cnc4ccccc43)o2)cc1,-40.8,-0.3,650.9
CCN(CC)c1ccc(/C=N/NC(=O)Nc2ccccc2)cc1,34.2,0.0,327.8
Cc1ccnc(NC(=O)C(Cc2ccccc2)NC(=O)c2ccccc2)c1 (stereo not given),x,25.5*,277.0
CCOc1ccc(NC(=O)CN(C)C(=O)CSC(C)C(=O)Nc2cc(C)on2)cc1OCC (stereo not given),0.3,1.8,291.9
Cc1cccc(NC(=O)CSc2nc(=O)n(CCCN3CCOCC3)c3c2CCCC3)c1C,x,0.2,x
S=C(NCc1ccco1)N/N=C/c1ccc(Cl)cc1,x,-3.1,318.9
CC1CCc2nc(NC(=O)c3ccc(N4C(=O)CCC4=O)cc3)sc2C1 (stereo not given),4.9,1.2,168.1
COc1ccccc1N(C(=O)c1snc(C(N)=O)c1N)C(C(=O)NC1CCCC1)c1ccc2ncccc2c1 (stereo not given),-1.2,-3.9,401.8
O=C1c2c(O)cc(O)cc2O[C@H](c2ccc(O)cc2)[C@H]1O,87.3*,0.6,475.7
O=c1cc(CN2CCCCCC2)nc2sccn12,-9.4,-0.7,172.4
C=CCn1c(-c2ccc(N)cc2)nc2ccccc21,94.9*,1.2,264.1
CCOc1ccc(C(=O)CC(NCc2cccs2)C(=O)O)cc1 (stereo not given),97.2*,-4.3,252.5
Cc1ccc(C2OCC(C)([N+](=O)[O-])CO2)cc1 (stereo not given),x,-0.3,x
COc1ccc([C@@H]2CC(=O)c3c(O)cc(O[C@@H]4O[C@H](CO[C@@H]5O[C@@H](C)[C@H](O)[C@@H](O)[C@H]5O)[C@@H](O)[C@H](O)[C@H]4O)cc3O2)cc1O,43.0,1.5,738.3
Cc1ccc(S(=O)(=O)N2CCOC2C(Cl)(Cl)Cl)cc1 (stereo not given),-4.5,-0.8,353.2
Nc1nnc(SCC(=O)Nc2cccc(S(N)(=O)=O)c2)s1,-2.7,0.4,204.3
C[C@H](CO)N1C[C@H](C)[C@@H](CN(C)Cc2ccc3cccnc3c2)OCc2cnnn2CCCC1=O,x,1.7,x
COc1ccc(Nc2c(-c3ccco3)nc3ccc(C)cn23)cc1,9.4,-1.6,185.9
COC(=O)c1ccc2nc(-c3ccc(C#N)cc3)c(Cc3cccc(F)c3)n2c1,x,0.7,x
CN(C)CCNC(=O)c1ccc2c(c1)N(Cc1ccc(F)cc1)CCS2,99.1*,-4.7,97.4
O=C1c2c(O)cc(O)cc2O[C@H](c2ccc(O)c(O)c2)[C@H]1O,99.2*,-0.2,228.9
Nc1[nH]c(=O)[nH]c(=O)c1N=Nc1ccc(C(=O)O)cc1,-12.2,-0.5,257.9
CC1C(=O)C(C)C(c2cc(Cl)ccc2O)NC1c1cc(Cl)ccc1O (stereo not given),9.8,-5.0,93.2
SMILES,ALR inh,N-glyco inh,T cell HTS
Cc1ccc(C(=O)N(C)CCOc2ccccc2)cc1S(=O)(=O)N1CCCCC1,-8.1,-2.6,165.8
CN(C)c1ccc(C(c2nnnn2C(C)(C)C)N2CCN(C(=O)c3ccco3)CC2)cc1 (stereo not given),90.3*,0.5,224.4
Cc1ccccc1CSCC(=O)Nc1ccccc1-c1ccccc1,-23.3,-2.4,290.0
COc1ccc(-c2nc(=S)c3ccc4ccccc4c3[nH]2)cc1,x,6.0,x
O=C(CSc1nnc2c(n1)[nH]c1ccc(F)cc12)NC1CC1,0.8,0.7,334.6
CCc1cccc(N(C)C(N)=Nc2cccc3ccccc23)c1,5.5,0.8,164.8
CCOC(=O)c1c(NC(=O)C2CC2)sc2c1CC(C)(C)OC2,-2.0,-1.4,146.9
CC(Cc1ccsc1)NC(=O)CCc1nnc(CCc2ccccc2)o1 (stereo not given),-12.1,2.2,305.1
CSc1ccc(CCNC(=O)CN2C(=O)CCSc3ccccc32)cc1,-4.8,-2.3,541.2
CCN(CC)c1ccc(CNCc2cccs2)cc1,99.0*,-4.2,261.1
Cc1c(CCC(=O)N[C@@H](CC(C)C)C(=O)O)c(=O)oc2cc3oc4c(c3cc12)CCCC4,0.4,0.1,290.4
CC(C)n1c(-c2ccc(N(C)C)cc2)nc2ccccc21,u,-8.4,257.0
CCn1cc(C(=O)NC(=S)Nc2ccccc2[N+](=O)[O-])cn1,98.8*,0.7,269.8
